Screens deposited in PubChem by several laboratories.
UCH37 DUB inh: inhibitors of human deubiquitinating enzyme UCH37 | hit rate 0.33% among 330,000 | purified proteasome/UCH37, Ub-AMC cleavage fluorescence | Q9Y5K5 | inhibition, % (no concentration beside the values);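 active = mean inhibition over replicate wells above about 20%, limit read from the data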;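 also: 0% = compound-free wells with enzyme and 100% = wells lacking proteasome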
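Test system – human UCH37 enzyme supplied as purified proteasome complex · Incubation – 30 min preincubation with enzyme, 25 min cleavage at room temperature · Detection – AMC fluorescence from Ub-AMC cleavage, excitation 355 nm, emission 460 nm · Benchmarks – no-proteasome wells (full inhibition) and compound-free wells (no inhibition)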
Rtt109 Vps75: inhibitors of Candida albicans Rtt109/Vps75 histone acetyltransferase | purified Rtt109/Vps75, ThioGlo CoA-SH fluorescence, 4 h | hit rate 0.16% among 330,000 | inhibition, % at 34.9 µM;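 active = inhibition of at least 50% in every replicate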
HDAC3 inhib: human HDAC3 inhibition. recombinant HDAC3, fluorogenic peptide/trypsin coupled, fluorescence. inhibition, % at 8.3 µM. hit rate 0.15% among 320,000; in the data active = inhibition above about 26%, passing the limit was not always enough
Target sequence (O15379 whole entry, looked up): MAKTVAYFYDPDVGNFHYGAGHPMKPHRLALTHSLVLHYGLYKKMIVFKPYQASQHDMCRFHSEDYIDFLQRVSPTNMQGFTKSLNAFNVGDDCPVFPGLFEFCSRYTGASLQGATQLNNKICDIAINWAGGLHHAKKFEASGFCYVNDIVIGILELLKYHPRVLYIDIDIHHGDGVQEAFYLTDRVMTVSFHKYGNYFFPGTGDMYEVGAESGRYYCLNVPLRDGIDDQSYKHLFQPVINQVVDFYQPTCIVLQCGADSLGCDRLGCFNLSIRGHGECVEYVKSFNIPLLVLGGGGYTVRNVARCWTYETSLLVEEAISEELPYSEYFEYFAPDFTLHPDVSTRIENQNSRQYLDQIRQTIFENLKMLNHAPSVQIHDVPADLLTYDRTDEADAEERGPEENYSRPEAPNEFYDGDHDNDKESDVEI
M18AAP inhibitor: PfM18AAP enzyme inhibition. inhibition, % at 7.35 µM. hit rate 1.2% among 290,000. AID 1822. recombinant PfM18AAP, H-Glu-NHMec fluorogenic cleavage;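 active = inhibition above the campaign mean inhibition over all tested compounds plus 3 SD, cut at about 28% in these data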;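 also: 0% = plate median of test compound wells and 100% = 2 mM ZnCl2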
ALR H2O2 inh: inhibitors of human sulfhydryl oxidase ALR; P55789; purified ALR, DTT oxidation, H2O2 HRP-luminol luminescence; hit rate 3.8% among 290,000; inhibition, % (concentration not given with the values);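 active = mean replicate inhibition above about 79%, with every replicate also reaching it, limit read from the data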
Target sequence (P55789 whole entry, looked up): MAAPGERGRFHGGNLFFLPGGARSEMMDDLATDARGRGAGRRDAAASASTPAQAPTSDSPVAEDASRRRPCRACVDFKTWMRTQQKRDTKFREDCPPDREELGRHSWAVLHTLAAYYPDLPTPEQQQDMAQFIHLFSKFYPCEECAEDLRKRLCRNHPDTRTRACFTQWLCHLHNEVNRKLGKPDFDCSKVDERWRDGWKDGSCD
FAS-TE inh: blocks the thioesterase domain of human fatty acid synthase. P49327. recombinant FAS-TE, OMFH fluorogenic substrate, fluorescence endpoint. inhibition, % at 15 µM. hit rate 0.67% among 360,000;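 active = compounds whose normalised, plate-corrected inhibition of enzyme fluorescence in the single-dose primary screen is 50% or more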;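 also: 0% = DMSO with enzyme and 100% = substrate without enzyme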
Numbers without * were called inactive; ? = inconclusive; . = no result shown. Most compounds without a hit are left out; they make up all but 4.6% or so of the library.

SMILES | UCH37 DUB inh | Rtt109 Vps75 | HDAC3 inhib | M18AAP inhibitor | ALR H2O2 inh | FAS-TE inh
COc1ccc(COC(=O)NN=C(C)CC(=O)Nc2c(C)cc(C)cc2C)cc1 | 4 | . | . | . | . | .
CCC1C(=O)N=C(SCC(=O)Nc2ccc(C(=O)OC)cc2)NC1=O (centres undefined) | 3 | -12 | 5 | 5 | 99* | -4
COC(=O)c1ccc(CSc2nnc(CNC(=O)c3ccccc3F)o2)o1 | 1 | -4 | 2 | 2 | 97* | -1
COc1ccc(S(=O)(=O)Nc2cc(Sc3ncn[nH]3)c(O)c3ccccc23)cc1 | . | . | . | 50* | . | .
O=C(/C=C/c1ccc(O)c(O)c1)O[C@H](Cc1ccc(O)c(O)c1)C(=O)O | 3 | . | . | . | . | .
S=c1nc(-c2cccc(Br)c2)[nH][nH]1 | 2 | -2 | 13 | 17 | 99* | -9
N#Cc1ccc(Nc2ccccc2)c(N)c1 | -62 | -3 | -4 | -10 | 98* | 4
COc1ccc(NC(=O)CSc2c3c(nc4ccccc24)CCC3)c(OC)c1 | 1 | 3 | -11 | 4 | 98* | 3
CCN(CCNC(=O)CCCn1nc(C)n2c(cc3sccc32)c1=O)c1ccccc1 | 3 | -7 | 2 | -8 | 98* | 6
O=[N+]([O-])/C(C(Cl)=C(Cl)Cl)=C(/Sc1ccccc1)N1CCCCC1 | 7 | 7 | 6 | 5 | 92* | 25
O=C(Nc1cccc(O)c1)c1cccc(S(=O)(=O)N2CCCC2)c1 | -1 | 9 | -8 | -3 | 2 | -4
Cn1cc([N+](=O)[O-])c(C(=O)NN=Cc2cc3c(cc2Br)OCO3)n1 | 11 | . | . | . | . | .
O=C(C1CCCO1)N1CCN(C(=S)Nc2ccc(Cl)cc2Cl)CC1 (centres undefined) | 5 | 53* | 7 | 3 | 1 | -8
Cc1ccc(O)c(-c2cc(C(=O)NCc3ccncc3)[nH]n2)c1 | 1 | 3 | ? | 8 | 90* | -10
O=C(CSCc1ccc(Cl)cc1)NN=Cc1c(Cl)cccc1Cl | 1 | . | . | . | . | .
Cc1ccccc1C(=O)NCCNC(=O)c1ccco1 | 1 | 51* | 2 | 5 | -1 | -6
COc1cc(/C=C/C(=O)OCC(=O)NC(=O)NC(C)C)ccc1O | -15 | 29 | -4 | -16 | 99* | -5
Cc1sc2ccc3sccc3c2[n+]1C | -1 | ? | 16 | 30* | 41 | -12
O=C(CCN1CCN(C(c2ccccc2)c2ccccc2)CC1)N/N=C/c1ccc(O)cc1O | . | 28 | 14 | 7 | 29 | 16
C=CCOc1ccccc1C=NO | 2 | . | . | . | . | .
NC(=O)COc1ccc(Nc2nnc(-c3ccc(O)cc3)c3ccccc23)cc1 | 6 | 3 | -4 | 4 | 99* | -1
Cc1cccc(N=C2NC(=O)S/C2=C\c2ccco2)c1 | 1 | 13 | 7 | 6 | -6 | 2
CCN(CC)c1ccc(-n2c(C)c(C(C)=O)c(C(C)=O)c2C)cc1 | 1 | -2 | 5 | 28* | . | 2
CC1CCCCN1CC(=O)Nc1ccc(N2CCCCCC2)cc1 (centres undefined) | 1 | 27 | 1 | 7 | 99* | 1
O=C(O)c1ccc(C=NNC(=S)NC2CCCCC2)cc1 | 5 | . | . | . | . | .
SMILES | UCH37 DUB inh | Rtt109 Vps75 | HDAC3 inhib | M18AAP inhibitor | ALR H2O2 inh | FAS-TE inh
CN(CCO)c1cc(N2CCCCC2)c2nonc2c1[N+](=O)[O-] | 5 | . | 11 | 3 | 1 | 0
O=S(=O)(c1ccc(NC(=S)NN=C(Cc2ccccc2)Cc2ccccc2)cc1)N1CCOCC1 | 4 | -6 | 20 | 29* | -6 | 21
CCCCOc1ccc(-c2nc(=S)[nH][nH]2)cc1 | 0 | -5 | ? | -23 | 99* | -5
COc1ccc(-c2cc(C(=O)N/N=C/c3ccc4c(c3)OCO4)c3ccccc3n2)c(OC)c1 | . | -2 | -2 | 0 | -6 | 51*
Cc1cc(NN=Cc2cccc([N+](=O)[O-])c2)nc(-n2nc(C)cc2C)n1 | 7 | . | . | . | . | .
CC(=NNc1ccc([N+](=O)[O-])cc1)c1ccc2c(c1)OCO2 | 3 | . | . | . | . | .
Cc1cc(=O)oc2cc3c(cc12)OCCO3 | -243 | 3 | -27 | -2 | -13 | -4
CCNc1ccc(S(=O)(=O)N(C)C)cc1NCC(=O)Nc1ccccc1Cl | 1 | 6 | -4 | 14 | 99* | 2
CCCCCCCCN1[C@@H](CC(=O)O)c2cc(C(F)(F)F)ccc2S1(=O)=O | 1 | 3 | 7 | . | 98* | 6
COc1cc(C=O)ccc1OCCCCOc1ccccc1[N+](=O)[O-] | 4 | 6 | -10 | 2 | 96* | 26
CC(=O)Nc1nc(=O)c2ccccc2s1 | 1 | 3 | -2 | 30* | 13 | -8
CCOc1ccccc1C=C1SC(=S)N(CC)C1=O | 6 | 1 | . | . | . | 20
COC(=O)NN=Cc1cc(OC)c(O)c([N+](=O)[O-])c1 | 14 | . | . | . | . | .
COC(=O)c1cccc(Nc2c3c(nc4ccccc24)CCC3)c1 | -21 | -3 | . | 3 | . | 7
COc1ccc(-c2nc(CS(=O)CC(=O)NC3CCCCC3C)c(C)o2)cc1 (centres undefined) | 4 | -2 | -2 | -13 | 99* | -2
Cc1ccsc1C=NNC(=O)c1cccnc1 | 9 | . | . | . | . | .
Cc1cccc(NC(=O)CCC(=O)NN=Cc2ccncc2)c1 | 0 | . | . | . | . | .
CCCC(=O)Oc1ccc(N(C(=O)CCC)S(=O)(=O)c2cccs2)cc1 | . | 0 | 56* | 0 | 4 | 8
CCc1ccc(CNc2ccc(O)cc2)cc1 | -3 | 3 | 4 | 26 | 84* | -8
O=C(CNC(=O)c1ccccc1F)OCc1csc(-c2ccccc2)n1 | -1 | 5 | 4 | 6 | 99* | 1
Cc1ccc(NCc2nnc(SCC(=O)N(Cc3ccccc3)C(C)(C)C)o2)c(C)c1 | -2 | 27 | 6 | -2 | 8 | 23
C/C(=N\Nc1nc(C)cc(C)n1)c1ccc(C)o1 | . | . | ? | 6 | 91* | -8
O=[N+]([O-])c1cc(N=Nc2ccc3ccccc3c2)ccc1O | 4 | -6 | 0 | 2 | -4 | 15
COC(=O)C1=C(C(=O)c2ccccc2)C(c2ccc(O)c(OC)c2)n2nnnc2N1 (centres undefined) | 2 | 10 | 1 | 18 | 8 | -5
CC1(C)Cc2nc3n[nH]c(N)c3cc2CO1 | 3 | -3 | 1 | 7 | 87* | 0
COCCN=c1scc(-c2ccc3c(c2)NC(=O)CO3)n1N=C(C)c1ccc(O)cc1 | 3 | . | . | . | . | .
COc1ccc(S(=O)(=O)Nc2c(C(=O)O)[nH]c3ccccc23)cc1 | -3 | 5 | -2 | 2 | 91* | -6
Cn1ncc(N=Cc2ccccc2[N+](=O)[O-])c1C(N)=O | 6 | 1 | 0 | 1 | -9 | -5
